Rows were chosen to be rich in hits. Some 2.3% of all compounds tested hit in one or more screens of this group.
Rpn11 inh = inhibitors of human proteasome Rpn11; human 26S proteasome, Ub4-pepOG fluorescence polarization; 20S core pre-blocked with epoxomicin; inhibition, % at 20 µM; 360,000 tested, 0.59% active; AID 588493;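 active = inhibition at 20 µM, scaled to each plate's controls, above about 33%, limit read from the data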
SUMO1-SIM PPI = modulators of human SUMO1-mediated protein-protein interactions. SUMO1 binding to a labelled peptide, TR-FRET, 1 h. 360,000 tested, 0.33% active. AID 602429. inhibition, % at 20 µM. P63165; in the data active = inhibition above about 37%
LMPTP block = blocks human LMPTP phosphatase | P24666 | recombinant LMPTP-A, OMFP fluorogenic substrate, fluorescence intensity | inhibition, % at 20 µM | AID 651560 | 360,000 tested, 0.22% active;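 active = compounds that cut the enzyme signal by at least half of the control window in the single-dose screen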;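 note: plate controls were DMSO wells with enzyme plus substrate for no effect and substrate without enzyme for full effect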
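Assay system: LMPTP-A, protein tyrosine phosphatase of low molecular weight / Medium: pH 6.0 Bis-Tris buffer with DTT and Triton X-100 / Schedule: 50 min enzyme reaction at room temperature, protected from light / Measured by: endpoint fluorescence intensity from OMFP dephosphorylation / Read-out basis: % inhibition relative to no-enzyme and uninhibited control wells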
STEP block = STEP (human) phosphatase inhibition | recombinant STEP, OMFP fluorogenic substrate, fluorescence | inhibition, % at 20 µM | 360,000 tested, 0.25% active;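 active = inhibition at 20 µM, scaled per plate between control wells, above about 37%, limit read from the data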;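 note: 0% = DMSO with enzyme and substrate and 100% = substrate only without enzyme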
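Test system: STEP tyrosine phosphatase / Reagent: OMFP at 25 µM / Doses: 20 µM, 1% DMSO / Read-out: percent inhibition scaled to no-enzyme and uninhibited-enzyme controls, plate-pattern corrected / Detection: FITC-channel fluorescence of OMFP product / Medium: Bis-Tris buffer pH 6.0, 2.5 mM DTT, 0.005% Tween 20 / Schedule: 20 min at room temperature, dark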
DNMT1 inh = inhibitors of human DNMT1; DNMT1 molecular beacon, Hinp1I cleavage, fluorescence; P26358; 360,000 tested, 0.83% active; inhibition (reported as % activation of signal), % at 10 µM; AID 588458; in the data active = inhibition above about 50%
Target sequence (P26358 504-1616 limits assumed): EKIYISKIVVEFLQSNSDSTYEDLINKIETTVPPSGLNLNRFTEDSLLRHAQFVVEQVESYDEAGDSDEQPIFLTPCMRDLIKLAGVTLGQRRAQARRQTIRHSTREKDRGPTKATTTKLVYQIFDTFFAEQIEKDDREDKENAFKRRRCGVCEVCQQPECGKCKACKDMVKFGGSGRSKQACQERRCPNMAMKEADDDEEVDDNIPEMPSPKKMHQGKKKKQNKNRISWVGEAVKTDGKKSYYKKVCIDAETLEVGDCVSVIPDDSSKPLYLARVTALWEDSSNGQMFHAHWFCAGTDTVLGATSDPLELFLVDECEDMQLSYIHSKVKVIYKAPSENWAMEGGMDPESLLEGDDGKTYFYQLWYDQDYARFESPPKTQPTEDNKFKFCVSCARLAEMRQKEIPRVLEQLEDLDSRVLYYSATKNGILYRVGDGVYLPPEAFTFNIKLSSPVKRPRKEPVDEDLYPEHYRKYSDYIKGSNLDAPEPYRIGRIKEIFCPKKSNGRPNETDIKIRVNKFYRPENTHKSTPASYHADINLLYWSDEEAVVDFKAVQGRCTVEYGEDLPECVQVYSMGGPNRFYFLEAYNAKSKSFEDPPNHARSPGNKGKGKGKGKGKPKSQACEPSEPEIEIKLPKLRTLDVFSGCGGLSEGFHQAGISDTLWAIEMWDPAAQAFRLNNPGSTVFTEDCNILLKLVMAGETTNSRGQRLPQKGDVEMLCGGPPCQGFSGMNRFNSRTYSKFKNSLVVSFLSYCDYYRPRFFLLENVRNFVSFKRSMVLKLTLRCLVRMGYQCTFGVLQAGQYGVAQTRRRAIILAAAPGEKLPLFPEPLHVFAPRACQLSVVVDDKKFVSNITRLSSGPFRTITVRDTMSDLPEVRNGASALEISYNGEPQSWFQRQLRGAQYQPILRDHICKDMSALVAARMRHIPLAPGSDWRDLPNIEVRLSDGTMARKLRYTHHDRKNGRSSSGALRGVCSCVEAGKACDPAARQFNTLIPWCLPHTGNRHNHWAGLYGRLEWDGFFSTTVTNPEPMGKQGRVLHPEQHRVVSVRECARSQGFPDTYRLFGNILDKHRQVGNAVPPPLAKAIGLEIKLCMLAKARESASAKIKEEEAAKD
Scp-1 inhibitor = inhibitors of human Scp-1 phosphatase; Q9GZU7; Recombinant Scp1, phosphopeptide, malachite green phosphate absorbance; inhibition, % at 20 µM; 340,000 tested, 0.88% active;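 active = inhibition above about 50% at 20 µM, limit read from the data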;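 note: plate controls were DMSO wells with enzyme for no effect and wells lacking enzyme for full effect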
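Test system – truncated SCP-1 phosphatase (76-261aa) · Reagent – Phosphorylated 17-residue peptide substrate · Incubation – 45 min room-temperature reaction, 5 min colour, 30 min stabiliser · Detection – colorimetric phosphate reagent with accelerator and stabiliser, absorbance at 630 nm · Measure – % inhibition at 20 µM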
Scp1 confirm = confirmation of human Scp-1 phosphatase inhibitors | AID 540281 | inhibition, % at 20 µM | recombinant SCP-1 catalytic domain, phosphate release, malachite green absorbance | shares compounds with Scp-1 inhibitor | 2,500 tested, 61% active;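 note: plate controls were DMSO with enzyme for no effect and buffer wells lacking enzyme for full effect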
Scp-1 MG ctr = colorimetric interference in Scp-1 counter-screen; Colorimetric interference counterscreen, malachite green absorbance 630 nm; AID 540313; 2,500 tested, under 10 active; shares compounds with Scp-1 inhibitor; apparent inhibition (interference), % at 20 µM;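 note: compounds added after enzyme reaction finished so only phosphate colour detection is probed; plate controls were DMSO wells with completed Scp-1 reaction for no effect and substrate wells lacking enzyme for full effect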
Scp1 DSF = Scp-1 (human) binding by thermal shift. thermal shift relative to vanadate control, % at 40 µM. 1,500 tested, 25% active. Recombinant SCP1, Sypro Orange thermal shift Tm. shares compounds with Scp-1 inhibitor;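 active = substances whose mean melting-temperature shift, as a percentage of the reference inhibitor's shift, reaches about 5.3%, limit read from the data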;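 note: 0% = Tm of DMSO wells and 100% = Tm with sodium orthovanadate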
DNMT1 interf DR = shows spectral interference in the DNMT1 beacon assay; shares compounds with DNMT1 inh; IC50, µM; AID 602382; 200 tested, under 10 active; molecular beacon fluorescence, spectral interference counter-screen; call rule not given here
DNMT1 confirm = DNMT1 inhibition confirmation, single concentration; inhibition, % at 10 µM; 2,300 tested, 8% active; DNMT1 molecular beacon HinP1I cleavage, fluorescence; shares compounds with DNMT1 inh;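 active = average inhibition of at least 30% in the single-concentration confirmation test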
DNMT1 interf = shows spectral interference in the DNMT1 beacon assay; activation (fluorescence interference), % at 10 µM; DNMT1 molecular beacon spectral interference counterscreen, fluorescence 485/520; shares compounds with DNMT1 inh; 2,300 tested, 1% active;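 active = activation of at least 30% at 10 µM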;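 note: DNMT1 catalytic domain with a HinP1I cleavage step and a FAM/dabcyl DNA beacon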
Rpn11 inh conf = confirmation of human proteasome Rpn11 inhibitors. shares compounds with Rpn11 inh. purified human 26S proteasome, Ub4-pepOG fluorescence polarization; proteasome pretreated with epoxomicin. inhibition, % at 20 µM. 1,900 tested, 29% active. AID 602318; in the data active = inhibition above about 40%
MMP-2 counter = blocks human MMP-2, flagging nonselective RPN11 hits | shares compounds with Rpn11 inh | inhibition, % at 20 µM | 1,900 tested, 4% active | recombinant MMP-2, FRET peptide cleavage fluorescence | AID 602330; in the data active = inhibition above about 40%;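 note: human MMP-2 activated beforehand with APMA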
Thrombin inh = thrombin (bovine) inhibition counter-screen | inhibition, % at 20 µM | shares compounds with Rpn11 inh | AID 602333 | bovine thrombin cleavage of Ub4-pepOG, fluorescence polarization | 1,900 tested, 13% active;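 active = mean inhibition at least 40% at 20 µM, or signal 3 deviations below plate average, so some actives read negative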;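 note: plate controls were thrombin with DMSO for no effect and buffer wells lacking thrombin for full effect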
* = called active by the depositor; · = not tested or not shown; ! = not active in a repeat.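 Rule for the calls, unless noted: active = inhibition of at least 30% at 20 µM; inactive = the rest.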

SMILES | Rpn11 inh | SUMO1-SIM PPI | LMPTP block | STEP block | DNMT1 inh | Scp-1 inhibitor | DNMT1 confirm | DNMT1 interf | others
Cc1cc(/C=C2\C(=O)NC(=O)N(Cc3ccccc3)C2=O)c(C)n1-c1ccc(Cl)c(C(=O)O)c1 | 37.7 | 32.3 | 16.4 | 83.7* | 103.2* | 72.2* | 72.5* | -1.3 | Scp1 confirm=60.4*;Scp-1 MG ctr=-19.4;Scp1 DSF=8.7*;DNMT1 interf DR=>99
CC(=O)OC1CCC2(C)C3CCC4(C)C(OC(C)=O)CCC4C3C(C)C2(O)C1 (stereo not given) | 2.5 | 1.0 | -0.5 | -3.1 | 0.4 | -13.2 | · | ·
CN(C)CCCN=Cc1c(O)n(CCc2ccccc2)c(=O)[nH]c1=O | 40.6* | 1.0 | -8.9 | 0.8 | 0.2 | -8.6 | · | · | Rpn11 inh conf=78.6*;MMP-2 counter=6.6;Thrombin inh=62.3*
Cn1cccc1/C=C1\C(=O)NC(=O)N(Cc2ccco2)C1=O | -6.6 | 15.1 | 41.4 | 56.2* | 104.0* | 79.8* | 19.5 | 1.7 | Scp1 confirm=45.0*;Scp-1 MG ctr=-23.2;Scp1 DSF=8.1*
COC(=O)c1ccccc1N=Cc1c(O)[nH]c(=O)[nH]c1=O | -0.8 | 6.3 | -0.4 | -2.3 | -1.8 | -7.3 | · | ·
CC(N)Cc1c[nH]c2ccc(OCc3cccs3)cc12 (stereo not given) | 3.5 | -1.3 | -0.1 | 0.3 | 0.5 | -11.7 | · | ·
O=C(N/N=C/c1c(O)n(Cc2ccc(F)cc2)c(=O)[nH]c1=O)c1ccccc1 | 19.2 | 0.5 | -0.6 | -0.4 | 0.2 | -12.5 | · | ·
Cc1c(P(=S)(c2ccccc2)c2ccccc2)[n+]2ccccc2n1C | 78.9*! | -58.6 | 6.7 | -1.5 | -139.8 | 67.8* | · | · | Scp1 confirm=-11.2;Scp-1 MG ctr=-15.0;Rpn11 inh conf=77.8*;MMP-2 counter=-248.9;Thrombin inh=13.1
CN1CCc2nc(SCc3cccc(Br)c3)c(C#N)cc2C1 | 8.8 | -10.9 | 4.9 | 3.4 | 69.7* | -12.8 | 2.5 | 4.1
Cc1cc(/C=C2\C(=O)NC(=O)N(Cc3ccco3)C2=O)c(C)n1-c1ccc(O)cc1 | 34.0 | 14.4 | 7.3 | -1.6 | 72.5* | 20.8 | 5.7 | 2.2
O=C1NC(=O)N(c2ccccc2)C(=O)/C1=C/C=C/c1ccco1 | 51.7* | 2.0 | 0.2 | 5.2 | 64.7* | 26.3 | 7.0 | 3.1 | Rpn11 inh conf=13.3;MMP-2 counter=20.6;Thrombin inh=4.5
COc1cccc(C(c2nnnn2C2CCCCC2)N2CCC3(CC2)C(=O)NCN3c2ccccc2)c1OC (stereo not given) | 9.0 | 5.0 | 1.8 | 2.4 | -9.1 | · | · | ·
O=C(N/N=C/c1c(O)n(CCC2=CCCCC2)c(=S)[nH]c1=O)c1ccccc1 | 47.6* | 6.8 | 1.7 | -3.6 | -0.7 | -7.1 | · | · | Rpn11 inh conf=76.0*;MMP-2 counter=-2.4;Thrombin inh=12.7
CCOC(=O)[C@]12Cc3cc(C)ccc3[C@H]1N(C1CCCCC1)C(=O)c1ccccc12 | · | 15.8 | 1.6 | · | · | · | · | ·
Cc1ccc(N2C(=O)NC(=O)/C(=C\c3ccoc3)C2=O)cc1 | 37.5 | 3.4 | -0.2 | 0.8 | 16.8 | 11.2 | · | ·
O=[N+]([O-])c1ccc(OP(=O)(O)Oc2ccc([N+](=O)[O-])cc2)cc1 | -1.4 | -19.6 | -1.0 | -1.5 | 6.6 | 0.5 | · | ·
CNC(=O)Oc1ccc(N(C)C)cc1C(C)C | -6.9 | -2.1 | -1.0 | 0.9 | 9.3 | 6.3 | · | ·
COC(=O)C1=C(c2cccc(OCc3ccccc3)c2)C[C@@H]2CC[C@H]1N2C(=O)NCc1ccc([N+](=O)[O-])cc1 | 6.1 | -3.5 | 7.2 | 2.1 | -11.3 | -23.9 | · | ·
Cc1cc(/C=C2\C(=O)NC(=O)N(c3ccc(Cl)cc3)C2=O)c(C)n1-c1sc2c(c1C#N)CCCC2 | 50.4* | 48.8* | 2.3 | 4.9 | 78.8* | -1.8 | 32.2* | -3.7 | DNMT1 interf DR=>99;Rpn11 inh conf=36.4;MMP-2 counter=-16.3;Thrombin inh=23.9
Cc1ccc(S(=O)(=O)Cc2ccc(C(=O)N3CCC4(CC3)OCCO4)o2)cc1 | -11.1 | -0.5 | -0.8 | 4.2 | 58.4* | 57.5* | 1.4 | 2.8 | Scp1 confirm=51.9*;Scp-1 MG ctr=-7.9;Scp1 DSF=1.4
CCC(C)N1CCN(C(=O)COc2ccc3ccccc3c2)CC1 (stereo not given) | 78.6* | 1.2 | -1.1 | 1.7 | -2.1 | -2.0 | · | · | Rpn11 inh conf=-2.4;MMP-2 counter=-9.1;Thrombin inh=1.1
C=C1C(=O)OC2CC(C)C3C=CC(=O)C3(C)C(O)C12 (stereo not given) | -3.1 | -2.9 | -0.7 | 0.7 | 6.6 | -0.3 | · | ·
CC(C)(C)NC(=O)CN1CCCN(C(=O)COc2ccc(Cl)c3ccccc23)CC1 | -0.5 | -6.9 | -0.1 | 2.2 | -8.0 | -4.6 | · | ·
CCCC1(CC(C)CC)C(=O)NC(=O)NC1=O (stereo not given) | -2.9 | 6.3 | -1.3 | 0.0 | 0.7 | · | · | ·
O=C1NC(=O)N(c2ccc(Cl)cc2)C(=O)/C1=C\c1ccc(Sc2nc3ccccc3[nH]2)o1 | 52.4* | 31.1 | 4.6 | 0.2 | 34.5 | 21.9 | · | · | Rpn11 inh conf=73.5*;MMP-2 counter=15.2;Thrombin inh=48.7*
COc1ccc(N2C(=O)/C(=C/c3ccc(C)o3)C(=O)NC2=S)cc1 | 70.8* | 17.8 | 0.2 | 4.5 | 87.0* | 42.4 | 11.2 | -0.7 | Rpn11 inh conf=61.1*;MMP-2 counter=55.7*;Thrombin inh=62.7*
CN1C(=O)C(=Cc2ccc(Sc3ccccc3)o2)C(=O)N(C)C1=O | 62.7* | 5.0 | 0.2 | -0.8 | -0.4 | -1.2 | · | · | Rpn11 inh conf=-30.6;MMP-2 counter=-41.6;Thrombin inh=-33.3
O=C(Cn1cc(C=C2C(=O)NC(=O)NC2=O)c2ccccc21)NCC1CCCO1 (stereo not given) | -2.2 | -3.2 | -1.3 | -1.3 | 3.1 | 4.4 | · | ·
CCC(C)N1C(=O)/C(=C\c2ccc(N3CCCCCC3)cc2)C(=O)NC1=S (stereo not given) | 59.9* | 4.3 | 0.6 | -0.1 | 23.4 | -2.5 | · | · | Rpn11 inh conf=2.7;MMP-2 counter=9.0;Thrombin inh=0.4
